The source of these data is ChEMBL document CHEMBL1130209, “A novel series of 2,5-substituted tryptamine derivatives as vascular 5HT1B/1D receptor antagonists” (J Med Chem, 1997).

Active and inactive are the calls of the source. The calls are words filed in the database; no cut-off is given here.

For orientation: pKB means the KB on a negative log10 scale, so that one unit is a factor of ten.

Holding throughout (format): tissue-based
Holding throughout (conditions): Oryctolagus cuniculus, target entry is the homologue from another species

The target in assay [1] is 5-hydroxytryptamine receptor 1B (Homo sapiens) (UniProt P28222). Nature of the assay: Dissociation equilibrium constant against the vascular 5-hydroxytryptamine 1B like receptor in the rabbit saphenous vein. The gist of the method:
(§1)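 Saphenous vein rings (4–5 mm) from male New Zealand white rabbits, killed with pentobarbitone 80 mg/kg iv and exsanguination, mounted on tungsten wires. Phenoxybenzamine 0.3 μM for 30 min, washed out, 1 μM 5HT viability check. Cumulative 5HT curve, then after 60 min recovery a test compound curve. Non-agonists tested as 5HT antagonists, giving apparent pKB.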

Assay [2] has as its target 5-hydroxytryptamine receptor 2A (Homo sapiens) (UniProt P28223). The experiment in a line: Dissociation equilibrium constant against the vascular 5-hydroxytryptamine 2A receptor in the rabbit […] aorta.
Assay [3] has as its target 5-hydroxytryptamine receptor 1B (Homo sapiens) (UniProt P28222). Nature of the assay: The dissociation equilibrium constant (pKB=-log KB) of compound was determined against the vascular 5-hydroxytryptamine 1B like receptor in the rabbit saphenous vein(RbSV); NS=non surmountable. The gist of the method: as §1

5-hydroxytryptamine receptor 1B (Homo sapiens), sequence (P28222 whole entry): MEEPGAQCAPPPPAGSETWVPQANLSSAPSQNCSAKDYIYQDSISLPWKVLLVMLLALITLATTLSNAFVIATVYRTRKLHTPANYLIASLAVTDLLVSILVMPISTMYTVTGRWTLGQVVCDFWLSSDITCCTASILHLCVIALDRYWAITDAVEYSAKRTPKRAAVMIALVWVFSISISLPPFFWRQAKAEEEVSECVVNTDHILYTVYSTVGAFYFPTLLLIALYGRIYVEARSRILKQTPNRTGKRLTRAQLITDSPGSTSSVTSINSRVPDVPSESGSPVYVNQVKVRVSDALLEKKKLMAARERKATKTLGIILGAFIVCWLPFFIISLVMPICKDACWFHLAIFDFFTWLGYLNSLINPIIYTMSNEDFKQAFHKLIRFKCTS
5-hydroxytryptamine receptor 2A (Homo sapiens), sequence (P28223 whole entry): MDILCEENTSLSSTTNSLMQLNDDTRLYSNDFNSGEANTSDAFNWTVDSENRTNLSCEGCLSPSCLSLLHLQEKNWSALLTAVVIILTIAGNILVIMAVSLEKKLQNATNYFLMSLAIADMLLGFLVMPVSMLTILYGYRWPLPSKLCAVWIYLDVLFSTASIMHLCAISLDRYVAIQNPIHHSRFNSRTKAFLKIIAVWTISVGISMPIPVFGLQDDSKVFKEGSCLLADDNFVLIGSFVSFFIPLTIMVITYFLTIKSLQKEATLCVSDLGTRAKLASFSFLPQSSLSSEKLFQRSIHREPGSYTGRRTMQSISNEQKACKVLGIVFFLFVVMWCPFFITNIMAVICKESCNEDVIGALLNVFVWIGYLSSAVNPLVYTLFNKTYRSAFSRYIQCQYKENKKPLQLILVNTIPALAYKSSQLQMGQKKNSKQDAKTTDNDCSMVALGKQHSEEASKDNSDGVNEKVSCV

For `CC(C)OC(=O)c1[nH]c2ccc(CN3C(=O)NC(C)(C)C3=O)cc2c1CCN(C)C`, the pKB in assay [1] and in assay [2] was 5.62 throughout.
As for `CCOC(=O)c1[nH]c2ccc(CCC3COC(=O)N3)cc2c1CCN(C)C` (stereo unspecified), the pKB in assay [1] amounted to 7.21; in assay [2] it was 6.76.
On to `COC(=O)c1[nH]c2ccc(CCN3C(=O)NC(C)(C)C3=O)cc2c1CCN(C)C`, for which the pKB in assay [1] was found to be 6.88; in assay [2], 5.02.
For `CC(C)OC(=O)c1[nH]c2ccc(CCN3C(=O)NC(C)(C)C3=O)cc2c1-c1ccncc1` the same measures were 5.25 and below 5.
`CCOC(=O)c1[nH]c2ccc(CCN3C(=O)CNC3=O)cc2c1C1=CCN(C)CC1`: the values for the negative-log KB (pKB) in assay [1] and in assay [2] were 5.88 and below 5, respectively.
Taken in the same sequence, the figures for `CCOC(=O)c1[nH]c2ccc(CCN3C(=O)CCC3=O)cc2c1CCN(C)C` were 6.78 and 6.3.
For the compound `COC(=O)c1[nH]c2ccc(CCN3C(=O)CNC3=O)cc2c1CCN(C)C`, the pKB in assay [1] was 6.97; in assay [2] it was below 5.
With `COC(=O)c1[nH]c2ccc(CN3C(=O)NC(C)(C)C3=O)cc2c1CCN(C)C`, the pKB in assay [1] stood at 6.45; in assay [2], 5.03.
For `COC(=O)c1[nH]c2ccc(CCN3CCOC3=O)cc2c1CCN(C)C` the same measures were 6 and below 5.
For `CC(C)OC(=O)c1[nH]c2ccc(CCN3C(=O)NC(C)(C)C3=O)cc2c1CCN(C)C`, the pKB in assay [1] was 6.82; in assay [2], 5.8.
Turning to `CN(C)CCc1c(C#N)[nH]c2ccc(CC3COC(=O)N3)cc12` (stereo unspecified), the pKB in assay [1] came out at 4.8; in assay [2] it was 4.6.
Regarding `COC(=O)c1[nH]c2ccc(CCC3COC(=O)N3)cc2c1CCN(C)C` (stereo unspecified), the pKB was 6.61 in assay [1] and 5.88 in assay [2].
Take `CCOC(=O)c1[nH]c2ccc(CCN3C(=O)c4ccccc4C3=O)cc2c1CCN(C)C`: the values for the pKB in assay [1] and in assay [2] were 7.54 and 6.26, respectively.
Consider `CN(C)CCc1c(C(=O)O)[nH]c2ccc(CCN3C(=O)CNC3=O)cc12`, for which the pKB in assay [1] was 6.17; in assay [2], below 5.
Take `CCOC(=O)c1[nH]c2ccc(CCN3C(=O)c4ccccc4C3=O)cc2c1C1=CCN(C)CC1`: the values for the negative logarithm of the KB (pKB) in assay [1] and in assay [2] were 6.42 and 5.02, respectively.
Turning to `CC(C)OC(=O)c1[nH]c2ccc(CCN3C(=O)NC(C)(C)C3=O)cc2c1C1=CCN(C)CC1`, the pKB in assay [1] was 6.34; in assay [2] it was below 5.
With `CC(C)OC(=O)c1[nH]c2ccc(CCN3C(=O)CNC3=O)cc2c1CCN(C)C`, the negative-log KB (pKB) in assay [1] came out at 6.85; in assay [2] it was 6.57.
With `CCOC(=O)c1[nH]c2ccc(CCN3C(=O)CNC3=O)cc2c1C1CCN(C)CC1`, the negative-log KB (pKB) in assay [1] and in assay [2] was below 5 throughout.
In the case of `CCOC(=O)c1[nH]c2ccc(CCC3NC(=O)N(C)C3=O)cc2c1CCN(C)C` (stereo unspecified), the negative logarithm of the KB (pKB) in assay [1] worked out at 7.3; in assay [2], 6.2.
On to `CCOC(=O)c1[nH]c2ccc(CCN3C(=O)NC(C)(C)C3=O)cc2c1CCN(C)C`, for which the negative logarithm of the KB (pKB) in assay [1] was found to be 7.34; in assay [2], 5.23.
For the compound `CN(C)CCc1c(C(N)=O)[nH]c2ccc(CC3COC(=O)N3)cc12` (stereo unspecified), the pKB in assay [1] is 4.75; in assay [2] it was below 4.5.
For the compound `CCOC(=O)c1[nH]c2ccc(CCN3CCCC3=O)cc2c1CCN(C)C`, the pKB in assay [1] worked out at 6.1; in assay [2], 5.5.
For the compound `COC(=O)c1[nH]c2ccc(CCN3C(=O)c4ccccc4C3=O)cc2c1CCN(C)C`, the results for the pKB in assay [1] and in assay [2] were 7.39 and 5.66, respectively.
In the case of `CN(C)CCc1c(C(=O)OCc2ccccc2)[nH]c2ccc(CCN3C(=O)CNC3=O)cc12`, the pKB in assay [1] turned out to be 7.91; in assay [2], 7.3.
On to `CCOC(=O)c1[nH]c2ccc(CN3C(=O)CNC3=O)cc2c1CCN(C)C`, for which the pKB came to 5.32 in assay [1] and 5.86 in assay [2].
On to `CCOC(=O)c1[nH]c2ccc(CN3C(=O)NC(C)(C)C3=O)cc2c1CCN(C)C`, for which the results for the pKB in assay [1] and in assay [2] were 6.54 and 5.52, respectively.
Regarding `CN(C)CCc1c(C(=O)OC2CCCCC2)[nH]c2ccc(CCN3C(=O)NC(C)(C)C3=O)cc12`, the pKB is 5.95 in assay [1] and 4.77 in assay [2].
Take `COC(=O)c1[nH]c2ccc(CCN3C(=O)CNC3=O)cc2c1-c1ccncc1`: the negative logarithm of the KB (pKB) in assay [2] was below 5. In assay [3], the pKB entry is “inactive”.
As for `CCOC(=O)c1[nH]c2ccc(CCN3C(=O)CNC3=O)cc2c1-c1ccncc1`, the negative logarithm of the KB (pKB) was 5.29 in assay [1] and below 5 in assay [2].
Consider `CCOC(=O)c1[nH]c2ccc(CC3COC(=O)N3)cc2c1CCN(C)C` (stereo unspecified), for which the results for the pKB in assay [1] and in assay [2] were 6.12 and 5.66, respectively.
Taken in the same sequence, the figures for `COC(=O)c1[nH]c2ccc(CN3C(=O)CNC3=O)cc2c1CCN(C)C` were 5.41 and 5.15.
For `CN(C)CCc1c(Br)[nH]c2ccc(CC3COC(=O)N3)cc12` (stereo unspecified), the results for the pKB in assay [1] and in assay [2] were 5.86 and below 5, respectively.
On to `CCOC(=O)c1[nH]c2ccc(CCN3C(=O)CSC3=O)cc2c1CCN(C)C`, for which the pKB worked out at 7.72 in assay [1] and 7.56 in assay [2].
